Measured values from ChEMBL document CHEMBL1148287, “Design of potent, selective, and orally bioavailable inhibitors of cysteine protease cathepsin k” (J Med Chem, 2004).

What was measured:
Cathepsin K [1] = biological target: T1, Cathepsin K (Homo sapiens, UniProt P43235); assay: Concentration required to inhibit 50% of cysteine protease cathepsin K of human
T1 sequence (P43235 whole entry): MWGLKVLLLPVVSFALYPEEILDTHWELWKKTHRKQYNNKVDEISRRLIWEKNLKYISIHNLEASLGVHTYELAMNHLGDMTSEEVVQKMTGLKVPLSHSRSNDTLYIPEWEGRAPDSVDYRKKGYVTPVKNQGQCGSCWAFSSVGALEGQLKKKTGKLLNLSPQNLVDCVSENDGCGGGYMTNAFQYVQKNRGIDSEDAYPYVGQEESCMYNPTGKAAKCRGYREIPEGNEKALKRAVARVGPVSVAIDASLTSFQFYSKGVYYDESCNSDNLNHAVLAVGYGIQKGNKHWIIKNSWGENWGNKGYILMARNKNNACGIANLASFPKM
In short: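 Reactions were started by adding inhibitor plus substrate to enzyme. AMC fluorescence (ex 360/em 440) progress curves were followed over 2.3 h at varied inhibitor concentrations. IC50 was fitted as rate = Vmax/(1+[I]/IC50).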

Cathepsin K [2] = biological target: T2, Cathepsin K (Rattus norvegicus, UniProt O35186); assay: Inhibition of cysteine protease cathepsin K of rat
T2 sequence (O35186 whole entry): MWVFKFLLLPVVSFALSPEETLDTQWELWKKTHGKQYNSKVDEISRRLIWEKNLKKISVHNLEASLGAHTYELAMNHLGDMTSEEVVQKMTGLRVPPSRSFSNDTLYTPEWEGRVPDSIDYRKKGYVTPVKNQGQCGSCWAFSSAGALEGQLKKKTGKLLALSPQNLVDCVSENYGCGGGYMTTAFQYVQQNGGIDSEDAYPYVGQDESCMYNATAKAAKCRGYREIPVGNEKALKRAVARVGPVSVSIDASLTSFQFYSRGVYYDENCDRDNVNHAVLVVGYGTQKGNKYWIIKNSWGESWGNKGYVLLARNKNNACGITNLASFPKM

[3] = Selectivity as ratio between IC50 against Cathepsin B and IC50 against Cathepsin K
In short: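 Human liver cathepsin B and recombinant human cathepsin K were each run with Cbz-Phe-Arg-AMC at 10 μM final (Km 400 and 70 μM). Both used pH 5.5 acetate/DTT/NaCl buffer, 10% DMSO, 30 °C and a 2.3 h fluorescence progress-curve read (ex 360/em 440). IC50s were fitted from rate vs [I], and the ratio of the two IC50s was taken.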

[4] = Selectivity as ratio between IC50 against Cathepsin L and IC50 against Cathepsin K
In short: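 Both assays used pH 5.5 acetate/DTT/NaCl, 10% DMSO, 30 °C and AMC fluorescence progress curves over 2.3 h. IC50s were fitted from rate vs [I] and taken as a ratio.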

[5] = Selectivity ratio between IC50 against Cathepsin S and IC50 against Cathepsin K
In short: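 Recombinant human cathepsin S was run with Cbz-Val-Val-Arg-AMC at 10 μM final (Km >100 μM); human cathepsin K used Cbz-Phe-Arg-AMC at 10 μM. Both were in pH 5.5 sodium acetate with 10 mM DTT, 120 mM NaCl and 10% DMSO at 30 °C, with AMC fluorescence progress curves over 2.3 h. The ratio was taken from the fitted IC50s.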

Homo sapiens = species: Homo sapiens; assay: Selectivity as ratio between IC50 against Cathepsin V and IC50 against Cathepsin K
In short: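 Conditions were pH 5.5 acetate buffer with 10 mM DTT, 120 mM NaCl and 10% DMSO at 30 °C, with fluorescence progress curves over 2.3 h. The IC50 fits gave the ratio.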

[6] = Compound was tested for its cell permeability in the Madin-Darby canine kidney cell monolayer transport assay; format: ADME, Canis lupus familiaris; conditions: dog, MDCK; read-out: Activity
[7] = Percent instability was measured by Rat S9 liver […] metabolism assay, in vitro; format: ADME, Liver S9 fraction; conditions: read-out: Activity
In short: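 Rat S9 liver metabolism, read as % metabolized after 1 h incubation at 37 °C, run in duplicate.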

[8] = biological target: Cathepsin (H and K) (Homo sapiens) (UniProt P09668+P43235); assay: Selectivity for Cathepsins H and K, ratio of IC50; format: protein assay
Cathepsin (H and K) (Homo sapiens), sequence (P09668 whole entry, looked up, one chain of several): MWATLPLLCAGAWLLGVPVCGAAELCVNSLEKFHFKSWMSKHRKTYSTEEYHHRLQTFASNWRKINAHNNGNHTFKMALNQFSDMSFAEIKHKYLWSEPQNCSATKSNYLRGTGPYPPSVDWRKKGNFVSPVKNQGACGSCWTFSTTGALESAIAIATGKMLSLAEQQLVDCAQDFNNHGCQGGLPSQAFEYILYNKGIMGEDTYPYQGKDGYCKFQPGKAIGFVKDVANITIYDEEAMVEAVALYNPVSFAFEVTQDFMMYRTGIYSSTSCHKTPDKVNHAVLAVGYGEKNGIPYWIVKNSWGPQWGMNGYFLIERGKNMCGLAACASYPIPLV
In short: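 Human liver cathepsin H was run with L-Arg-β-naphthalamide at 50 μM final (Km 195 μM), read at ex 340/em 420. Human cathepsin K used Cbz-Phe-Arg-AMC at 10 μM, read at ex 360/em 440. Both were at pH 5.5 with DTT/NaCl and 10% DMSO at 30 °C, with 2.3 h progress curves. IC50s were fitted from rate vs [I] and ratioed.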

IC50 (Cathepsin K [1]) [µM] | IC50 (Cathepsin K [2]) [µM] | Ratio [3] | Ratio [4] | Ratio [5] | Ratio (Homo sapiens) | SMILES | further results
0.062 | 1.2 | > 200 | 40 | 8.3 | 19 | CCCC[C@H](NC(=O)OC(C(C)C)C(C)C)C(=O)C(=O)Nc1ccnn1-c1ccccn1 | –
0.087 | – | – | – | – | – | CCC(C)[C@H](NC(=O)OC(C(C)C)C(C)C)C(=O)C(=O)NCc1cccs1 (some centres not stated) | –
0.00041 | 0.011 | – | – | – | – | CCCC[C@H](NC(=O)OC(C(C)C)C(C)C)C(=O)C(=O)Nc1ccn(C)n1 | –
0.00047 | 0.0055 | 1100 | 26 | 1.7 | 14 | CCCC[C@H](NC(=O)OC(C(C)C)C(C)C)C(=O)C(=O)Nc1[nH]ncc1C | Papp [6]: 37 ×10⁻⁶ cm/s; metabolised [7]: 68%; Ratio [8]: 2100
0.027 | – | – | – | – | – | CC(C)C(OC(=O)N[C@@H](Cc1ccccc1)C(=O)C(=O)NCc1cccs1)C(C)C | –
0.047 | – | – | – | – | – | CC(C)C(OC(=O)N[C@H](C(=O)C(=O)NCc1cccs1)C(C)C)C(C)C | –
0.25 | – | – | – | – | – | CCCC[C@H](NC(=O)OC(C(C)C)C(C)C)C(=O)C(=O)Nc1ccc2ccccc2n1 | –
0.095 | – | – | – | – | – | CCCC[C@H](NC(=O)OC(C(C)C)C(C)C)C(=O)C(=O)Nc1cccnc1 | –
0.00065 | 0.012 | – | – | – | – | CCCC[C@H](NC(=O)OC(C(C)C)C(C)C)C(=O)C(=O)Nc1cc(-c2ccccc2)n[nH]1 | –
0.052 | – | – | – | – | – | CCCC[C@H](NC(=O)OC(C(C)C)C(C)C)C(=O)C(=O)Nc1cnccn1 | –
0.015 | 1.1 | > 830 | 290 | 130 | 140 | CCCC[C@H](NC(=O)OC(C(C)C)C(C)C)C(=O)C(=O)Nc1ccnn1C1CCC1 | Ratio [8]: > 830
0.027 | 1.7 | > 470 | 220 | 41 | 63 | CCCC[C@H](NC(=O)OC(C(C)C)C(C)C)C(=O)C(=O)Nc1ccnn1CC1CC1 | Ratio [8]: > 470
0.00021 | 0.0018 | 1200 | 25 | 4.1 | 9.1 | CCCC[C@H](NC(=O)OC(C(C)C)C(C)C)C(=O)C(=O)Nc1[nH]ncc1-c1ccccc1 | Ratio [8]: 1700
0.024 | – | – | – | – | – | CC(C)C[C@H](NC(=O)OC(C(C)C)C(C)C)C(=O)C(=O)NCc1cccs1 | –
0.039 | 2.7 | > 320 | 260 | 59 | 120 | CCCC[C@H](NC(=O)OC(C(C)C)C(C)C)C(=O)C(=O)Nc1ccnn1CC(C)C | Ratio [8]: > 320
0.00071 | – | – | – | – | – | CCCC[C@H](NC(=O)OC(C(C)C)C(C)C)C(=O)C(=O)Nc1cc(C)n[nH]1 | –
0.062 | 1.6 | – | – | – | – | CCCC[C@H](NC(=O)OC(C(C)C)C(C)C)C(=O)C(=O)Nc1ccnn1CCC(C)(C)C | –
0.022 | 1.2 | – | – | – | – | CCCC[C@H](NC(=O)OC(C(C)C)C(C)C)C(=O)C(=O)Nc1ccnn1C1CCCCC1 | –
0.014 | – | – | – | – | – | CC(C)C(OC(=O)N[C@@H](CC1CCCCC1)C(=O)C(=O)NCc1cccs1)C(C)C | –
0.017 | 1 | – | – | – | – | CCCC[C@H](NC(=O)OC(C(C)C)C(C)C)C(=O)C(=O)Nc1ccnn1C(C)C | –
